Published values from different studies.
Lines come from different studies, so protocols differ.
Target: Aurora kinase A (AURKA, Homo sapiens, UniProt O14965)
One construct used (O14965 1-403): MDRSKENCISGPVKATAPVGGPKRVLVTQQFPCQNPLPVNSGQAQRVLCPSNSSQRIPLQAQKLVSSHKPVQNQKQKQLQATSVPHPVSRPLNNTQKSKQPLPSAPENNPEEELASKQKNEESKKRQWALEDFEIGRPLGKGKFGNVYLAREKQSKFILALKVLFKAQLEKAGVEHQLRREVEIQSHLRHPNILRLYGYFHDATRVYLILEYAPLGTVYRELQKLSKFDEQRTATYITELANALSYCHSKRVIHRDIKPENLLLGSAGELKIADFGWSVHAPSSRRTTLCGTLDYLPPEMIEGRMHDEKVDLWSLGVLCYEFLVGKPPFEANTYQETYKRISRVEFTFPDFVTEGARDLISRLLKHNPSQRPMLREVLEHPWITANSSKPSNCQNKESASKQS

For `C#Cc1cc(-c2cc(Nc3nc(N[C@@H](C)c4ccc(F)cn4)ncc3Cl)n[nH]2)ccc1C=O`, the inhibition was 82% (enzyme activity, inhibitor; 0.2 µM).
The remaining binding of `COc1ccc2oc(-c3ccc4nc(N)oc4c3)c/c(=N\c3ccccc3NC(=O)CCN)c2c1` is reported as 98% (binding; 1 µM).
`C1=C/COCc2cc(ccc2OCCN2CCCC2)Nc2nccc(n2)-c2cccc(c2)COC/1` gave a remaining binding of 81% (binding; 0.1 µM).
With `C=CC(=O)N1CCC[C@@H](n2nc(-c3ccc(Oc4ccccc4)cc3)c3c(N)ncnc32)C1` the inhibition was 5% (enzyme activity, inhibitor; 1 µM).
For `CCCCC(=O)Nc1ccc(-c2ccc3ncn(CCC)c(=O)c3c2)cn1`, the remaining binding was 100% (binding, competition with immobilised ligand; 0.5 µM).
`CN1CCN(C(=O)c2ccc(NC(=O)Nc3ccc(N(C)c4ccnc(Nc5ccc(CS(C)(=O)=O)cc5)n4)cc3)cc2)CC1` has a remaining binding of 0% (binding, competition with immobilised ligand; 1 µM).
`N#Cc1ccc(NC(=O)Nc2ccccc2)cc1` gave a remaining binding of 80% (cell-free assay, competition with immobilised ligand; 25 µM).
`CC(=O)ON=C1C=CC(=C(C#N)c2ccccc2)C=C1` gave an activity vs control of 66% (enzyme activity, inhibitor, ADP detection; 20 µM).
For `C[C@H]1CC[C@H](n2c3cnccc3c3cnc(Nc4ccc5c(n4)CCN(C(=O)CO)C5)nc32)CC1`, the remaining binding was 100% (cell-free assay, competition with immobilised ligand; 1 µM).
`C=CC(=O)N1CCC([C@@H]2CCNc3c(C(N)=O)c(-c4ccc(Oc5ccccc5)cc4)nn32)CC1` gave an inhibition of 1% (enzyme activity, inhibitor; 1 µM).
